Here are results for one compound from ChEMBL document CHEMBL1157638, “Fluorescent epigenetic small molecule induces expression of the tumor suppressor ras-association domain family 1A and inhibits human prostate xenograft” (J Med Chem, 2010).

A value given as a limit tells only on which side of the number the result lay.

What all share (type): functional
One test concerns K562. The experiment in a line: Growth inhibition of human K562 cells assessed as cell growth at 1 uM relative to untreated control. The settings on record: read-out: Activity.
The subject of another test is SF-268. Nature of the test: Growth inhibition of human SF268 cells assessed as cell growth at 1 uM relative to untreated control. The settings on record: read-out: Activity.
Another test concerns NCI/ADR-RES. Nature of the test: Growth inhibition of human NCI/ADR-RES cells.
The subject of another test is BT-549. Nature of the test: Growth inhibition of human BT549 cells assessed as cell growth at 10 nM relative to untreated control. The settings on record: read-out: Activity.
A further test concerns SW-620. Nature of the test: Growth inhibition of human SW620 cells assessed as cell growth at 1 uM relative to untreated control. The settings on record: read-out: Activity.
Another test relates to OVCAR-5. The experiment in a line: Growth inhibition of human OVCAR5 cells assessed as cell growth at 1 uM relative to untreated control. The settings on record: read-out: Activity.
Another test concerns HCT-116. The experiment in a line: Growth inhibition of human HCT116 cells assessed as cell growth at 10 nM relative to untreated control. The settings on record: read-out: Activity. Summed up: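 Run externally at the National Cancer Institute as a 59-cell-line panel screen, with concentrations up to 100 μM. Growth was scored relative to control, where negative growth or total cell kill was possible. Data are in the Supporting Information.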

A further test concerns MDA-MB-231. The experiment in a line: Growth inhibition of human MDA-MB-231 cells assessed as cell growth at 10 nM relative to untreated control. The settings on record: read-out: Activity.

For orientation: GI50 means the concentration at which growth is held to half of that of the control. Low readings indicate greater sensitivity of the cells, high ones lower sensitivity of the cells. As usually defined, the TGI is the concentration at which net growth stops.

As to `COc1ccc2c(c1)[nH]c1c(C)c(OS(=O)(=O)c3cccc4c(N(C)C)cccc34)ccc12`, the growth at 1 µM was 5% in the test on K562, 44% with SF-268, 24% in the test on SW-620 and 101% in the test on OVCAR-5. Further, it took 4.63 µM to inhibit growth in the test with NCI/ADR-RES by half (GI50). Further, the TGI in the test with NCI/ADR-RES was > 100 µM. Further, the CC50 in the test on NCI/ADR-RES (read-out: LC50 (the source's name)) was > 100 µM. For the same compound, the figures for the growth at 0.01 µM in the test on BT-549, in the test on HCT-116 and with MDA-MB-231 were 90%, 106% and 86%, respectively.
